From ChEMBL document CHEMBL3616402, “A novel series of indazole-/indole-based glucagon receptor antagonists” (Bioorg Med Chem Lett, 2015)
The source made the active and inactive calls. No cut-off for these calls is given here.

How the values were obtained:
Glucagon receptor [1] = molecular target: T1, Glucagon receptor (Homo sapiens, UniProt P47871); experiment: Displacement of [125I]glucagon from human glucagon receptor expressed in CHO cell membranes
Summary of the method: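 Binding: displacement of [125I]glucagon from human GCGR in membranes prepared from a CHO cell line stably expressing hGCGR; IC50 reported in nM.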

Glucagon receptor [2] = molecular target: T1, Glucagon receptor; experiment: Antagonist activity against human glucagon receptor expressed in CHO cells assessed as reduction in glucagon-induced cAMP production; assay type: functional, cell-based
[3] = molecular target: T2, Gastric inhibitory polypeptide receptor (Homo sapiens, UniProt P48546); experiment: Antagonist activity against human glucose dependent insulinotropic peptide receptor by cAMP accumulation assay; assay type: functional
T2 sequence (P48546 whole entry): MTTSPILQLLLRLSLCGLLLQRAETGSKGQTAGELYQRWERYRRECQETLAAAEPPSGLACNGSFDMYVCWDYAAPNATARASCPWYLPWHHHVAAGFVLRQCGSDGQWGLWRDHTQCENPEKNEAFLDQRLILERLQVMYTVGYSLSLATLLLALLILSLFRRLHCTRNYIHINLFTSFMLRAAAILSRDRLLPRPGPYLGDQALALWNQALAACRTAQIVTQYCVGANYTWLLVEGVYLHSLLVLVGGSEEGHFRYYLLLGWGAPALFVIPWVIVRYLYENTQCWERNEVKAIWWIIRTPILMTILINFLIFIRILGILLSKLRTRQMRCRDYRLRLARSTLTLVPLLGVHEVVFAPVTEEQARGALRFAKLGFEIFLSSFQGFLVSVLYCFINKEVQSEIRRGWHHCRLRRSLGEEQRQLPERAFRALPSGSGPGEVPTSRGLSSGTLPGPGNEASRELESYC
Summary of the method: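 Selectivity counter-screen: cAMP production measured in CHO cells expressing human GIPR; IC50 (potency) determined.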

Homo sapiens = organism: Homo sapiens; experiment: Selectivity index, ratio of IC50 for human glucose dependent insulinotropic peptide receptor to IC50 for human glucagon receptor
[4] = Plasma clearance in Wistar rat at 0.5 mg/kg, iv or 2 mg/kg, po; assay type: ADME, organism-based
Summary of the method: (§1)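 Wistar rats given 0.5 mg/kg iv and 2 mg/kg po; plasma concentration–time profiles used to derive plasma clearance, steady-state volume of distribution, half-life and dose-normalized AUC (µM·h·kg/mg).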

[5] = Volume of distribution at steady state in Wistar rat at 0.5 mg/kg, iv or 2 mg/kg, po; assay type: ADME, organism-based; conditions: in vivo, read-out: Vdss; summary of the method: as §1
[6] = Half life in Wistar rat at 0.5 mg/kg, iv or 2 mg/kg, po; assay type: ADME, organism-based; conditions: in vivo; summary of the method: as §1
Rattus norvegicus = experiment: Dose normalized AUC in Wistar rat at 0.5 mg/kg, iv or 2 mg/kg, po; assay type: ADME, organism-based; conditions: in vivo; summary of the method: as §1
[7] = Oral bio availability in Wistar rat 2 mg/kg; assay type: ADME, organism-based; conditions: in vivo
Summary of the method: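 Oral bioavailability from Wistar rats dosed 2 mg/kg po with 0.5 mg/kg iv reference dose; F (%) from plasma exposure.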

Mus musculus [8] = experiment: Reduction in glucagon-induced glucose excursion in glucagon receptor humanized mouse model of acute glucagon challenge model at 1 to 10 mg/kg, po dosed 1 hr before glucagon challenge; assay type: functional, organism-based
Summary of the method: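 hGCGR-humanized mice given compound orally at 1, 3 or 10 mg/kg one hour prior to IP glucagon (15 µg/kg); blood glucose followed as change from time 0.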

[9] = Drug level in glucagon-induced glucose excursion in glucagon receptor humanized mouse model of acute glucagon challenge model at 1 mg/kg, po dosed 1 hr before glucagon challenge and measured after 60 mins post dose; assay type: ADME, organism-based; conditions: in vivo, read-out: Drug uptake
Summary of the method: (§2)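 Glucagon-receptor-humanized (hGCGR) mice dosed orally at 1, 3 or 10 mg/kg one hour before IP glucagon challenge (15 µg/kg); drug level measured at 60 min.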

[10] = Drug level in glucagon-induced glucose excursion in glucagon receptor humanized mouse model of acute glucagon challenge model at 3 mg/kg, po dosed 1 hr before glucagon challenge and measured after 60 mins post dose; assay type: ADME, organism-based; conditions: in vivo, read-out: Drug uptake; summary of the method: as §2
[11] = Drug level in glucagon-induced glucose excursion in glucagon receptor humanized mouse model of acute glucagon challenge model at 10 mg/kg, po dosed 1 hr before glucagon challenge and measured after 60 mins post dose; assay type: ADME, organism-based; conditions: in vivo, read-out: Drug uptake; summary of the method: as §2
Mus musculus [12] = experiment: Reduction in blood glucose levels in glucagon receptor humanized ob/ob mouse acute model at 3 mg/kg, po after 1 to 6 hrs; assay type: functional, organism-based
Summary of the method: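 hGCGR ob/ob mice (N = 10–12 per group) dosed orally at 3 mg/kg at 0 h with food removed at 0 h; ambient blood glucose monitored over 6 h versus vehicle control, significance at each time point.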

[13] = Drug level in glucagon receptor humanized ob/ob mouse acute model at 3 mg/kg, po after 1 hrs; assay type: ADME, organism-based; conditions: in vivo, read-out: Drug uptake
[14] = Drug level in glucagon receptor humanized ob/ob mouse acute model at 3 mg/kg, po after 3 hrs; assay type: ADME, organism-based; conditions: in vivo, read-out: Drug uptake

T1 sequence (P47871 whole entry): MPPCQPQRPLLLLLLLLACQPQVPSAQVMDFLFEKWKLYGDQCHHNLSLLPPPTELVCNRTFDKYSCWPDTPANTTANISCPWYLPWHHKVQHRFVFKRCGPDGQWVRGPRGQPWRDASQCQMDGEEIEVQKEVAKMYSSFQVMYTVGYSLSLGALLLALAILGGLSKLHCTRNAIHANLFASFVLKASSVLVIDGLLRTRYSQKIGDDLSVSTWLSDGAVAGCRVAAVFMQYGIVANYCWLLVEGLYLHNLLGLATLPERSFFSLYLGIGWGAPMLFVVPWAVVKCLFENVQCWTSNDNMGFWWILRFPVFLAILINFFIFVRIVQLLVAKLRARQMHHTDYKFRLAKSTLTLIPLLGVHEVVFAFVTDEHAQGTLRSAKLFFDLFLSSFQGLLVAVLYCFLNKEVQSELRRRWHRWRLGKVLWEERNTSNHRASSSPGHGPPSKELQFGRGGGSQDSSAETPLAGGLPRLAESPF

IC50 (Glucagon receptor [1]): 2.6 nM | IC50 (Glucagon receptor [2]): 7.6 nM | IC50 [3]: 1300 nM | Ratio IC50 (Homo sapiens): 170 | clearance [4]: 6.3 mL/min/kg | Vd [5]: 0.65 L/kg | half-life [6]: 1.5 h | AUC/dose (Rattus norvegicus): 2 µM·kg·h/mg | bioavailability [7]: 44% | concentration at 1 h [9]: 180 nM | concentration at 1 h [10]: 500 nM | concentration at 1 h [11]: 2540 nM | concentration at 1 h [13]: 400 nM | concentration at 3 h [14]: 280 nM
Structure (SMILES): COc1ccc(C(F)(F)F)cc1-c1nn(C(C)c2ccc(C(=O)NCCC(=O)O)cc2)c2cc(-c3ccc(C)cc3)ccc12 (stereo unspecified)
inhibition (Mus musculus [8]): Active | inhibition (Mus musculus [12]): Active
